For one data set, the system named is Plasmodium falciparum. Briefly: Antiplasmodial activity against chloroquine-sensitive asexual erythrocytic stage of Plasmodium falciparum D10 assessed as parasite growth inhibition by lactate dehydrogenase assay. Format: functional, organism-based. Put shortly:
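Parasite lactate dehydrogenase assay (modified Makler method). Samples held as 20 mg/mL stocks in DMSO, diluted on test day. Full dose-response: starting at 10 μg/mL, 2-fold serial dilution in complete medium over 10 concentrations down to 0.02 μg/mL. Chloroquine, artesunate and MMV390048 served as references. IC50 from nonlinear dose-response curve fitting; mean of three independent experiments.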

For data set [1], the system named is Coxsackievirus B4. Briefly: Antiviral activity against Coxsackievirus B4 infected in human HeLa cells assessed as inhibition of virus-induced cytopathicity. Format: functional, organism-based. The method, boiled down:
(§1)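 Confluent monolayers (HEL, Vero, HeLa or CrFK, as applicable) were inoculated with 100 CCID50 of virus, with 1 CCID50 being the dose that infects 50% of cultures. Infection ran in the presence of varying compound concentrations. Inhibition of virus-induced cytopathicity was scored against infected cultures left untreated.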

Data set [2] can be described thus: Cytotoxicity against cat CRFK cells assessed as cell viability by MTS assay. Format: cell-based, Felis catus. The method, boiled down:
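CRFK cells were exposed to varying sample concentrations. Cell viability was measured with the colorimetric formazan-based MTS assay, and the 50% cytotoxic concentration (CC50) was derived from it.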

In data set [3] the test system is Vesicular stomatitis virus. Briefly: Antiviral activity against Vesicular stomatitis virus infected in human HeLa cells assessed as inhibition of virus-induced cytopathicity. Format: functional, organism-based. The method, boiled down: (§2)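 Confluent monolayers in 96-well plates were inoculated with 100 CCID50 of virus in the presence of varying concentrations of compound. Read-out was inhibition of virus-induced cytopathicity, compared with untreated infected cultures. Cytotoxicity was judged microscopically or by MTT viability staining.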
(In general: Cytopathic effects are the visible damage that an infection or toxin causes in cultured cells.)

The subject of the next data set is Felid alphaherpesvirus 1. Briefly: Antiviral activity against Feline herpesvirus infected in cat CRFK cells assessed as inhibition of virus-induced cytopathicity. Format: functional, organism-based. Put shortly: as §1
A further data set deals with Sindbis virus. Briefly: Antiviral activity against Sindbis virus infected in African green monkey Vero cells assessed as inhibition of virus-induced cytopathicity. Format: functional, organism-based.
Data set [4] is described as follows: Solubility of the compound in octanol at pH 7.4 by HPLC analysis. Format: physicochemical.
Data set [5] in a line: Cytotoxicity against human HeLa cells assessed as alteration of cell morphology by microscopic analysis. Format: cell-based. The settings on record: read-out: MIC. The method, boiled down: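 Cells (Vero, HEL, MDCK or HeLa) were exposed to a range of sample concentrations. The value reported is the concentration required to cause a microscopically detectable alteration of normal cell morphology.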

Data set [6] in a line: n-octanol-PBS buffer distribution coefficient, log D of the compound at pH 7.4 after 24 hrs by HPLC analysis. Format: physicochemical.
The subject of the next data set is Human alphaherpesvirus 2. Briefly: Antiviral activity against HSV-2 G infected in HEL cells assessed as inhibition of virus-induced cytopathicity. Format: functional, organism-based. As to conditions: strain G. Put shortly: as §1
The subject of data set [7] is Mammalian orthoreovirus 1. Briefly: Antiviral activity against Reovirus 1 infected in African green monkey Vero cells assessed as inhibition of virus-induced cytopathicity. Format: functional, organism-based. Put shortly: as §1
The subject of data set [8] is Human betaherpesvirus 5. Briefly: Antiviral activity against Cytomegalovirus Davis infected in HEL cells assessed as inhibition of virus-induced cytopathicity. Format: functional, organism-based.
Data set [9] concerns Respiratory syncytial virus. Briefly: Antiviral activity against Respiratory syncytial virus infected in human HeLa cells assessed as inhibition of virus-induced cytopathicity. Format: functional, organism-based. The method, boiled down: as §1
The subject of data set [10] is Human alphaherpesvirus 1. Briefly: Antiviral activity against thymidine kinase-negative acyclovir-resistant HSV-1 KOS infected in HEL cells assessed as inhibition of virus-induced cytopathicity. Format: functional, organism-based. The method, boiled down:
as §2

A further data set relates to Vaccinia virus. Briefly: Antiviral activity against Vaccinia virus infected in HEL cells assessed as inhibition of virus-induced cytopathicity. Format: functional, organism-based. The settings on record: Orthopoxvirus vaccinia. Put shortly:
as §2

The test system of data set [11] is Coxsackievirus B4. Briefly: Antiviral activity against Coxsackievirus B4 infected in African green monkey Vero cells assessed as inhibition of virus-induced cytopathicity. Format: functional, organism-based. Put shortly:
as §1

Data set [12] deals with Human alphaherpesvirus 1. Briefly: Antiviral activity against HSV-1 KOS infected in HEL cells assessed as inhibition of virus-induced cytopathicity. Format: functional, organism-based. Put shortly: as §1
In another data set the test system is Influenza A virus H3N2. Briefly: Antiviral activity against Influenza A virus H3N2 infected in MDCK cells assessed as inhibition of virus-induced cytopathicity. Format: functional, organism-based. The method, boiled down: as §2
A further data set concerns Feline coronavirus. Briefly: Antiviral activity against Feline coronavirus infected in cat CRFK cells assessed as inhibition of virus-induced cytopathicity. Format: functional, organism-based. Put shortly:
as §1

Another data set has as its system Punta Toro virus. Briefly: Antiviral activity against Punta Toro virus infected in African green monkey Vero cells assessed as inhibition of virus-induced cytopathicity. Format: functional, organism-based. Put shortly: as §1
The next data set relates to Human alphaherpesvirus 3. Briefly: Antiviral activity against Varicella-zoster virus infected in HEL cells assessed as inhibition of virus-induced cytopathicity. Format: functional, organism-based.
In another data set the test system is Human respirovirus 3. Briefly: Antiviral activity against parainfluenza virus 3 infected in African green monkey Vero cells assessed as inhibition of virus-induced cytopathicity. Format: functional, organism-based. Put shortly:
as §1

For the next data set, the system named is Influenza A virus. Briefly: Antiviral activity against influenza A virus H1N1 infected in MDCK cells assessed as inhibition of virus-induced cytopathicity. Format: functional, organism-based. The method, boiled down: as §2
For data set [13], the system named is Human betaherpesvirus 5. Briefly: Antiviral activity against Cytomegalovirus AD169 infected in HEL cells assessed as inhibition of virus-induced cytopathicity. Format: functional, organism-based.
In data set [14] the test system is Vesicular stomatitis virus. Briefly: Antiviral activity against Vesicular stomatitis virus infected in HEL cells assessed as inhibition of virus-induced cytopathicity. Format: functional, organism-based. Put shortly:
as §2

Data set [15] in a line: Aqueous solubility of the compound in PBS buffer at pH 7.4 after 24 hrs by HPLC analysis. Format: physicochemical. The settings on record: pH 7.4, 24 h.

The record followed here is ChEMBL document CHEMBL3112527, “Quinoline-pyrimidine hybrids: synthesis, antiplasmodial activity, SAR, and mode of action studies” (J Med Chem, 2014).

In brackets after ≈: the same amount, converted by molar mass. Activity calls are given as the source filed them. The calls are words filed in the database; no cut-off is given here.

Broadly, the IC50 is the point on the concentration scale where inhibition reaches its midpoint. Regarding `C[C@H]1[C@H](OC(=O)CCC(=O)O)O[C@@H]2O[C@@]3(C)CC[C@H]4[C@H](C)CC[C@@H]1[C@@]24OO3` [ARTESUNATE], the half-inhibitory concentration (IC50) in the data set on Plasmodium falciparum was determined as 0.0063 µM.
The term CC50 denotes the concentration at which the toxic effect on the cells reaches its halfway point. Usually solubility stands for the dissolved amount per volume that the medium holds. As a reminder, the logD is the decadic logarithm of the distribution of all forms, ionised or not, between an organic phase and buffer at a given pH. For `Clc1ccc2c(NCCCCCCCNc3nccc(Cl)n3)ccnc2c1`, the inhibition result (in the data set with Coxsackievirus B4 [1]; in data set [3]; in the data set with Felid alphaherpesvirus 1; in the data set on Sindbis virus; with Human alphaherpesvirus 2; in [7]) was “inactive” throughout. In addition, the inhibition result (in the data set with Human betaherpesvirus 5 [8]; in data set [9]; with Human alphaherpesvirus 1 [10]; with Vaccinia virus; in the data set with Coxsackievirus B4 [11]; in the data set with Human alphaherpesvirus 1 [12]) was “inactive” throughout. Further, the inhibition result in the data set on Influenza A virus H3N2, in the data set with Feline coronavirus, in the data set with Punta Toro virus, in the data set with Human alphaherpesvirus 3, with Human respirovirus 3 and in the data set with Influenza A virus was “inactive” in each case. Besides, the inhibition entry (with Human betaherpesvirus 5 [13]; in [14]) was “inactive” in each case. Besides, the CC50 in data set [2] is over 100 µM. In the data set with Plasmodium falciparum, the IC50 stood at 0.383 µM. Further, the solubility in data set [4] was 1.92 µM (≈ 0.776 µg/mL); in data set [15] it was 0.13 µM (≈ 0.0526 µg/mL). Besides, in data set [5], the MCC came to 4 µM. This compound also yielded a pH-dependent lipophilicity (logD) at 24 h in data set [6] of 1.16.
In the case of `Clc1ccnc(N2CCOCC2)n1`, the inhibition entry (with Coxsackievirus B4 [1]; in [3]; with Felid alphaherpesvirus 1; with Sindbis virus; with Human alphaherpesvirus 2; in [7]) was “inactive” each time. The inhibition result (with Human betaherpesvirus 5 [8]; in data set [9]; with Human alphaherpesvirus 1 [10]; in the data set on Vaccinia virus; with Coxsackievirus B4 [11]; with Human alphaherpesvirus 1 [12]) was “inactive” throughout. Further, the inhibition result with Influenza A virus H3N2, in the data set on Feline coronavirus, in the data set on Punta Toro virus, in the data set on Human alphaherpesvirus 3, with Human respirovirus 3 and in the data set on Influenza A virus was “inactive” throughout. Besides, the inhibition entry (in the data set with Human betaherpesvirus 5 [13]; in data set [14]) was “inactive” throughout. Further, the CC50 in data set [2] was over 100 µM. The IC50 in the data set on Plasmodium falciparum was 15 µM. Also, the solubility in data set [4] is 12.1 µM (≈ 2.42 µg/mL); in data set [15], 9 µM (≈ 1.8 µg/mL). In [5], the MCC was over 100 µM. Further, the logD at 24 h in data set [6] is 0.13.
In the case of `Clc1ccc2c(NCCCCCCCCNc3nccc(Cl)n3)ccnc2c1`, the inhibition result (with Coxsackievirus B4 [1]; in data set [3]; in the data set on Felid alphaherpesvirus 1; with Sindbis virus; in the data set with Human alphaherpesvirus 2; in [7]) was “inactive” each time. For the same compound, the inhibition result (in the data set on Human betaherpesvirus 5 [8]; in data set [9]; in the data set with Human alphaherpesvirus 1 [10]; in the data set with Vaccinia virus; in the data set on Coxsackievirus B4 [11]; in the data set with Human alphaherpesvirus 1 [12]) was “inactive” each time. For the same compound, the inhibition entry with Influenza A virus H3N2, with Feline coronavirus, with Punta Toro virus, with Human alphaherpesvirus 3, in the data set with Human respirovirus 3 and in the data set on Influenza A virus was “inactive” each time. Besides, the inhibition entry (in the data set with Human betaherpesvirus 5 [13]; in [14]) was “inactive” in each case. In addition, in data set [2], the cytotoxic concentration (CC50) was found to be 10 µM. Moreover, in the data set with Plasmodium falciparum, the IC50 was found to be 1.06 µM. Also, the solubility in data set [4] amounted to 2.91 µM (≈ 1.22 µg/mL); in [15], 0.09 µM (≈ 0.0377 µg/mL). Also, the MCC in data set [5] came to 20 µM. Also, the logD at 24 h in data set [6] is 1.51.
As to `CS(=O)(=O)c1ccc(-c2cnc(N)c(-c3ccc(C(F)(F)F)nc3)c2)cc1` [MMV-048], in the data set on Plasmodium falciparum, the IC50 amounted to 0.00901 µM.
Regarding `Clc1ccc2c(NCCNc3ccnc(Cl)n3)ccnc2c1`, the inhibition entry (in the data set on Coxsackievirus B4 [1]; in data set [3]; in the data set on Felid alphaherpesvirus 1; in the data set with Sindbis virus; in the data set on Human alphaherpesvirus 2; in data set [7]) was “inactive” throughout. Also, the inhibition entry (in the data set with Human betaherpesvirus 5 [8]; in data set [9]; in the data set with Human alphaherpesvirus 1 [10]; in the data set on Vaccinia virus; in the data set on Coxsackievirus B4 [11]; with Human alphaherpesvirus 1 [12]) was “inactive” each time. For the same compound, the inhibition result with Influenza A virus H3N2, with Feline coronavirus, in the data set with Punta Toro virus, in the data set with Human alphaherpesvirus 3, in the data set on Human respirovirus 3 and in the data set with Influenza A virus was “inactive” each time. For the same compound, the inhibition entry (in the data set with Human betaherpesvirus 5 [13]; in [14]) was “inactive” each time. Also, the CC50 in data set [2] was over 100 µM. The concentration for half-maximal inhibition (IC50) in the data set with Plasmodium falciparum worked out at 1.43 µM. The solubility was 2.09 µM (≈ 0.698 µg/mL) in [4] and 0.68 µM (≈ 0.227 µg/mL) in data set [15]. The MCC in data set [5] stood at 4 µM. In data set [6], this compound showed a logD at 24 h of 0.489.
With `Clc1ccc2c(NCCCCCCCCCCNc3nccc(Cl)n3)ccnc2c1`, the inhibition entry (in the data set on Coxsackievirus B4 [1]; in data set [3]; with Felid alphaherpesvirus 1; in the data set on Sindbis virus; with Human alphaherpesvirus 2; in data set [7]) was “inactive” each time. For the same compound, the inhibition result (in the data set on Human betaherpesvirus 5 [8]; in data set [9]; in the data set with Human alphaherpesvirus 1 [10]; with Vaccinia virus; with Coxsackievirus B4 [11]; in the data set on Human alphaherpesvirus 1 [12]) was “inactive” throughout. Further, the inhibition result in the data set with Influenza A virus H3N2, in the data set with Feline coronavirus, with Punta Toro virus, in the data set on Human alphaherpesvirus 3, in the data set on Human respirovirus 3 and with Influenza A virus was “inactive” in each case. The inhibition entry (in the data set on Human betaherpesvirus 5 [13]; in data set [14]) was “inactive” each time. Also, the CC50 in [2] is 4.4 µM. For the same compound, the IC50 with Plasmodium falciparum was 3.34 µM. The solubility was 6.82 µM (≈ 3.04 µg/mL) in data set [4] and 0.07 µM (≈ 0.0312 µg/mL) in data set [15]. Also, the MCC in data set [5] was found to be 4 µM. In addition, the logD at 24 h in data set [6] was determined as 1.99.
